# Test results taken from ChEMBL document CHEMBL1126751, “Studies on quinazolines. 5. 2,3-dihydroimidazo[1,2-c]quinazoline derivatives: a novel class of potent and selective alpha 1-adrenoceptor antagonists and antihypertensive agents” (J Med Chem, 1993).
# Active and inactive are the calls of the source. No cut-off for these calls is given here.
# Tests used:
# [1] = test system: Rattus norvegicus; test: Blood pressure lowering activity in spontaneously hypertensive rats (SHR) after 6 hours of administration (iv) of dose of 4.0 mg/kg […]; type: functional
# [2] = test system: Rattus norvegicus; test: Blood pressure lowering activity in spontaneously hypertensive rats (SHR) after 1 hour of administration (iv) of dose of 4.0 mg/kg […]; type: functional
# [3] = biological target: T1, Adrenergic receptor alpha-2 (Rattus norvegicus, UniProt P22086+P19328+P22909); test: Binding affinity against alpha-2 adrenergic receptor by measuring displacement of [3H]clonidine from rat brain cortex membranes (in vitro).; type: cell membranes, Membrane
# T1 sequence (P22086 whole entry): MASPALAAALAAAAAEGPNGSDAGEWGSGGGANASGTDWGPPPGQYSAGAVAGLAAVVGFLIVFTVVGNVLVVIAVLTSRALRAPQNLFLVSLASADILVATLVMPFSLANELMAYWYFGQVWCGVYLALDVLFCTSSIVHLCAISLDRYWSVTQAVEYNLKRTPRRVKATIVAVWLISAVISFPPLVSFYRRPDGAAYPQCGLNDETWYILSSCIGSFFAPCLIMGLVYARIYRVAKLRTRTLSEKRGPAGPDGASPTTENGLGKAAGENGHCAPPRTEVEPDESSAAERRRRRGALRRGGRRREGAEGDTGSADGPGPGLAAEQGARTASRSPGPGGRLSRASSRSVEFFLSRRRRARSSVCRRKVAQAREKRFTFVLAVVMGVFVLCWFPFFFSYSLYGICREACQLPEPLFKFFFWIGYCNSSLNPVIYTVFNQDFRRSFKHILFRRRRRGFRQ
# T1 sequence (P19328 whole entry): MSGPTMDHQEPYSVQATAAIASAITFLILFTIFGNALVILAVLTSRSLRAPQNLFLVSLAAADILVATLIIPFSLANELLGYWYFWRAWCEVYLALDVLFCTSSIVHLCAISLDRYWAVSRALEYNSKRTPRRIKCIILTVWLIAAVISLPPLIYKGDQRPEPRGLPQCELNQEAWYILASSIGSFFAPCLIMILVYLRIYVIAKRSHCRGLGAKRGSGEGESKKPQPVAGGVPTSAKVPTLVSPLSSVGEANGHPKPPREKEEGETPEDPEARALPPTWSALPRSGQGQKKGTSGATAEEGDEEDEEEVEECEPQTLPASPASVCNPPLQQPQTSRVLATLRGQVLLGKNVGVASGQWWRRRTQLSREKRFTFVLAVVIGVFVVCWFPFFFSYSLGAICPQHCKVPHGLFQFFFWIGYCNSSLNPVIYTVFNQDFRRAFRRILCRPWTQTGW
# T1 sequence (P22909 whole entry): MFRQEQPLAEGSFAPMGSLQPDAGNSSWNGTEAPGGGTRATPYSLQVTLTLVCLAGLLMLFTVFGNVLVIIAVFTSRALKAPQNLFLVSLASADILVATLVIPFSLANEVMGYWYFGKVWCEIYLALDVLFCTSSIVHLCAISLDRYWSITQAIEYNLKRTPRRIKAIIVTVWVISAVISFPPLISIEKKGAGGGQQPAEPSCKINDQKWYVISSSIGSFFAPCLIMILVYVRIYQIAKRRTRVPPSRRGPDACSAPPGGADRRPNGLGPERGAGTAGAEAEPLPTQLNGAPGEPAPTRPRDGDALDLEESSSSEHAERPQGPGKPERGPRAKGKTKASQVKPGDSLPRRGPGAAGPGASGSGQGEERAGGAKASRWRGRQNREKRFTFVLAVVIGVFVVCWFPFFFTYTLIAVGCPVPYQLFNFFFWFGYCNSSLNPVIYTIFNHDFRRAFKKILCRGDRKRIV
# [4] = biological target: T2, Adrenergic receptor alpha-1 (Rattus norvegicus, UniProt P15823+P23944+P43140); test: Binding affinity against alpha-1 adrenergic receptor by measuring displacement of [3H]prazosin from rat brain cortex membranes (in vitro).; type: cell membranes, Membrane
# T2 sequence (P15823 whole entry): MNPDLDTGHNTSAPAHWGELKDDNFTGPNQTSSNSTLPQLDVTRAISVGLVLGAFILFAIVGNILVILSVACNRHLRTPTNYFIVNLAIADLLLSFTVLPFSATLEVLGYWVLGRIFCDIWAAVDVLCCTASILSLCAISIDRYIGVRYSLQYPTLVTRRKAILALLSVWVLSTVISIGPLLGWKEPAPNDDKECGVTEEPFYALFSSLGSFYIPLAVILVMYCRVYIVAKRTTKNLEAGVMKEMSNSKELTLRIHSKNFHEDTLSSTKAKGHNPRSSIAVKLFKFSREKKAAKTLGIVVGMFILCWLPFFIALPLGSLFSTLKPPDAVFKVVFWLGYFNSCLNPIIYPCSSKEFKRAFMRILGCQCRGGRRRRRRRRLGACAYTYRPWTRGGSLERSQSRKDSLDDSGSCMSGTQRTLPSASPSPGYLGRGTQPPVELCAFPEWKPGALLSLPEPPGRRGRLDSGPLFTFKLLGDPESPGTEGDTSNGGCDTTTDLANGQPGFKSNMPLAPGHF
# T2 sequence (P23944 whole entry): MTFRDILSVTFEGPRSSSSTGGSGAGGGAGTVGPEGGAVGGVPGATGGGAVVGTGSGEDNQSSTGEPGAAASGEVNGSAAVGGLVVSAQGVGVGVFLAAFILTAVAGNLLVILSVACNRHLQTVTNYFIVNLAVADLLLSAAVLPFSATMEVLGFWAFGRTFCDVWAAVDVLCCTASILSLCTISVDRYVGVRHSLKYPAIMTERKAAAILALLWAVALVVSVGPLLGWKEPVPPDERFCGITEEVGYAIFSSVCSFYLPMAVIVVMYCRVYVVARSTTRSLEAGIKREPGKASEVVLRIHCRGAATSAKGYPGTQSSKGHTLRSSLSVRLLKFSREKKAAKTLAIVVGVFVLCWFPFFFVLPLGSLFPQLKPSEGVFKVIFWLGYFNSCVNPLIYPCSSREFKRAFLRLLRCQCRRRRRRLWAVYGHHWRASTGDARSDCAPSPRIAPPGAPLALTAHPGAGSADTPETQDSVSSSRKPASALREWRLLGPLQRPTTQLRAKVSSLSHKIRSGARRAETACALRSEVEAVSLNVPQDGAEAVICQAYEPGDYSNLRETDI
# T2 sequence (P43140 whole entry): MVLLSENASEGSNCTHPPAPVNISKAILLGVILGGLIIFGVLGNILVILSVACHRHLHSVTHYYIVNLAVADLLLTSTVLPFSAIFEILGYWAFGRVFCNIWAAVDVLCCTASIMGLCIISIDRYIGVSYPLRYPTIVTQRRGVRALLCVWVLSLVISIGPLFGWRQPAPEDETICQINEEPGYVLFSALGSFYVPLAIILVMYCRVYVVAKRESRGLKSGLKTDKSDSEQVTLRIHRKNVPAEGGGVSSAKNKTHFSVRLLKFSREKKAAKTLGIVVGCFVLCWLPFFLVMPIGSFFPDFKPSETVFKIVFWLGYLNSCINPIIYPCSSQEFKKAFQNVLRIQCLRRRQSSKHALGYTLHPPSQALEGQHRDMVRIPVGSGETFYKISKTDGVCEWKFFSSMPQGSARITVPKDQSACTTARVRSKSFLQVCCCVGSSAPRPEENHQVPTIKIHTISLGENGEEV
# [5] = test system: Rattus norvegicus; test: Blood pressure lowering in spontaneously hypertensive rats (SHR) after 1 hour of administration (iv) of dose of 4.0 mg/kg […]; type: functional
# [6] = test system: Rattus norvegicus; test: Blood pressure lowering activity in spontaneously hypertensive rats (SHR) after 6 hours of administration (iv) of dose of 0.5 mg/kg; type: functional
# [7] = test system: Rattus norvegicus; test: Blood pressure lowering activity in spontaneously hypertensive rats (SHR) after 1 hour of administration (iv) of dose of 0.5 mg/kg; type: functional
# [8] = test system: Rattus norvegicus; test: Blood pressure lowering activity in spontaneously hypertensive rats (SHR) after 1 hour of administration (iv) of dose of 4.0 mg/kg; Did not last more than 1/2 hr […]; type: functional, organism-based; design: dose 4 mg/kg
# [9] = test system: Rattus norvegicus; test: Blood pressure lowering activity in spontaneously hypertensive rats (SHR) after 6 hour of administration (iv) of dose of 4.0 mg/kg; Did not last more than 1/2 hr […]; type: functional, organism-based; design: dose 4 mg/kg
# [10] = test system: Rattus norvegicus; test: Blood pressure lowering activity in spontaneously hypertensive rats (SHR) after 6 hours of administration (iv) of dose of 1.0 mg/kg; type: functional
# [11] = test system: Rattus norvegicus; test: Blood pressure lowering activity in spontaneously hypertensive rats (SHR) after 1 hour of administration (iv) of dose of 1.0 mg/kg; type: functional
# [12] = test system: Rattus norvegicus; test: Inhibitory concentration against 5-HT in conscious spontaneously […] rats (SHR); type: functional, organism-based
# [13] = test system: Rattus norvegicus; test: Inhibitory concentration against phenylephrine in conscious spontaneously […] rats (SHR); type: functional, organism-based
# [14] = test system: Rattus norvegicus; test: Blood pressure lowering activity in spontaneously hypertensive rats (SHR) after 6 hours of administration (iv) of dose of 0.5 mg/kg […]; type: functional
# [15] = test system: Rattus norvegicus; test: Blood pressure lowering activity in spontaneously hypertensive rats (SHR) after 6 hours of administration (iv) of dose of 2.0 mg/kg […]; type: functional
# [16] = test system: Rattus norvegicus; test: Blood pressure lowering activity in spontaneously hypertensive rats (SHR) after 1 hour of administration (iv) of dose of 0.5 mg/kg […]; type: functional
# [17] = test system: Rattus norvegicus; test: Blood pressure lowering activity in spontaneously hypertensive rats (SHR) after 1 hour of administration (iv) of dose of 2.0 mg/kg […]; type: functional
# [18] = test system: Rattus norvegicus; test: Blood pressure lowering activity in spontaneously hypertensive rats (SHR) after 6 hours of administration (iv) of dose of 0.5 mg/kg; Did not last more than 1/2 hr […]; type: functional, organism-based; design: dose 0.5 mg/kg
# [19] = test system: Rattus norvegicus; test: Blood pressure lowering activity in spontaneously hypertensive rats (SHR) after 1 hour of administration (iv) of dose of 0.5 mg/kg; Did not last more than 1/2 hr […]; type: functional, organism-based; design: dose 0.5 mg/kg
# [20] = biological target: T2, Adrenergic receptor alpha-1; test: Alpha-1-antagonistic activity against phenylephrine in rat aorta; type: functional, tissue-based
# [21] = test system: Rattus norvegicus; test: Blood pressure lowering activity in spontaneously hypertensive rats (SHR) after 6 hours of administration (iv) of dose of 0.25 mg/kg; type: functional
# How it was run: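 Anesthetized spontaneously hypertensive rats of either sex, 250–300 g (pentobarbital sodium 40–50 mg/kg ip). Compound given iv via cannulated femoral vein. Arterial pressure recorded via right femoral artery cannula with pressure transducer, body temperature held at 37.5 °C. Value is maximum change in mean blood pressure (mmHg) at the time point. Groups of four to six animals.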
smiles,measurement,setting,value
O=C(c1ccc(F)cc1)C1CCN(CC2CN3C(=O)Nc4ccccc4C3=N2)CC1 (stereo not given),MBP,[1],-13.8 mmHg
same,MBP,[2],-30 mmHg
O=C1Nc2ccccc2C2=NC(CN3CCN(Cc4ccccc4)CC3)CN12 (stereo not given),Ki,[3],> 10000 nM
same,Ki,[4],850 nM
same,MBP,[5],-43.7 mmHg
COc1ccccc1N1CCN(CC2CN3C(=O)Nc4ccccc4C3=N2)CC1 (stereo not given),Ki,[3],3450 nM
same,Ki,[4],1.3 nM
same,MBP,[6],-18.8 mmHg
same,MBP,[7],-20 mmHg
COc1ccc(N2CCN(CC3CN4C(=O)Nc5ccccc5C4=N3)CC2)cc1 (stereo not given),Ki,[4],> 100 nM
same,MBP,[8],inactive
same,MBP,[9],inactive
O=C1Nc2ccccc2C2=NC(CN3CCN(c4ccccc4Cl)CC3)CN12 (stereo not given),Ki,[3],3166 nM
same,Ki,[4],1.1 nM
same,MBP,[6],-5.7 mmHg
same,MBP,[10],-12.6 mmHg
same,MBP,[7],-25.5 mmHg
same,MBP,[11],-40.7 mmHg
O=C(c1ccc(F)cc1)C1CCN(CCn2c(=O)[nH]c3ccccc3c2=O)CC1 [KETANSERIN],IC50,[12],27.8 nM
same,IC50,[13],5.73 nM
CN1C(=O)N2C(=NCC2CN2CCN(c3ccccc3Cl)CC2)c2ccccc21 (stereo not given),Ki,[3],810 nM
same,Ki,[4],0.068 nM
same,MBP,[14],-5.9 mmHg
same,MBP,[15],-14 mmHg
same,MBP,[16],-8.3 mmHg
same,MBP,[17],-24 mmHg
O=C1Nc2ccccc2C2=NC(CN3CCN(Cc4ccc5c(c4)OCO5)CC3)CN12 (stereo not given),Ki,[4],> 100 nM
same,MBP,[8],inactive
same,MBP,[9],inactive
SC1=Nc2ccccc2C2=NC(CN3CCN(c4ccccc4)CC3)CN12 (stereo not given),Ki,[4],158 nM
same,MBP,[1],-22.5 mmHg
same,MBP,[2],-33.9 mmHg
COc1ccccc1N1CCN(CC2CN=C3c4ccccc4NC(=O)N32)CC1 (stereo not given),Ki,[3],593 nM
same,Ki,[4],0.21 nM
same,MBP,[18],inactive
same,MBP,[19],inactive
O=C1Nc2ccccc2C2=NC(CN3CCN(c4ccccc4)CC3)CN12 (stereo not given),pA2,[20],9.82
same,Ki,[3],3860 nM
same,Ki,[4],2.01 nM
same,IC50,[12],0.36 nM
same,IC50,[13],0.44 nM
same,MBP,[21],-8.75 mmHg
same,MBP,[6],-32.5 mmHg
same,MBP,[10],-44.5 mmHg
same,MBP,[7],-49.3 mmHg
same,MBP,[11],-57.5 mmHg
COc1cc2c(cc1OC)C1=NC(CN3CCN(c4ccccc4)CC3)CN1C(=O)N2 (stereo not given),Ki,[3],1694 nM
same,Ki,[4],30 nM
same,MBP,[1],-12.6 mmHg
same,MBP,[2],-38.2 mmHg
COC1=Nc2ccccc2C2=NCC(CN3CCN(c4ccccc4OC)CC3)N12 (stereo not given),Ki,[3],472 nM
same,Ki,[4],0.07 nM
same,MBP,[18],inactive
same,MBP,[16],-17.2 mmHg
CN1C(=O)N2CC(CN3CCN(c4ccccc4)CC3)N=C2c2ccccc21 (stereo not given),Ki,[3],3334 nM
same,Ki,[4],10.5 nM
same,MBP,[18],inactive
same,MBP,[19],inactive
COc1cccc(N2CCN(CC3CN4C(=O)Nc5ccccc5C4=N3)CC2)c1 (stereo not given),MBP,[1],-8.5 mmHg
same,MBP,[2],-20.3 mmHg
